We go through 6 compounds from ChEMBL document CHEMBL1255457, “Determination of an inoculum effect with various cephalosporins among clinical isolates of methicillin-susceptible Staphylococcus aureus” (2010).

Common to all, as to format: functional
Test [1] concerns Staphylococcus aureus. The test can be described thus: Antibacterial activity against methicillin-susceptible beta-lactamase positive Staphylococcus aureus using 5x10^7 CFU/ml high inoculum after 24 hrs by broth microdilution method. The procedure, abridged:
(§1)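 Clinical MSSA isolates previously typed by Bla (25 type A, 15 type B, 45 type C, 13 blaZ-negative), with TX0117, ATCC 29213 and ATCC 25923 as controls. Broth microdilution per CLSI, read at 24 h. Standard (~5 × 10^5 CFU/ml) or high (~5 × 10^7 CFU/ml) inoculum set by OD, CFU/ml checked at random. MIC90 and geometric mean MIC per group, compared by Mann-Whitney test.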

Test [2] concerns Staphylococcus aureus. The test can be described thus: Antibacterial activity against methicillin-susceptible beta-lactamase positive Staphylococcus aureus using 5x10^5 CFU/ml standard inoculum after 24 hrs by broth microdilution method. The procedure, abridged:
as §1

Test [3] deals with Staphylococcus aureus. The experiment in a line: Antibacterial activity against methicillin-susceptible beta-lactamase negative Staphylococcus aureus using 5x10^5 CFU/ml standard inoculum after 24 hrs by broth microdilution method. The procedure, abridged: as §1
Test [4] deals with Staphylococcus aureus. The experiment in a line: Antibacterial activity against methicillin-susceptible beta-lactamase negative Staphylococcus aureus using 5x10^7 CFU/ml high inoculum after 24 hrs by broth microdilution method. The procedure, abridged:
as §1

The test system of test [5] is Staphylococcus aureus. The experiment in a line: Antibacterial activity against methicillin-susceptible Bla-producing Staphylococcus aureus type B using 5x10^5 CFU/ml standard inoculum after 24 hrs by broth microdilution method. The procedure, abridged:
as §1

Test [6] relates to Staphylococcus aureus. The test can be described thus: Antibacterial activity against methicillin-susceptible Bla-producing Staphylococcus aureus type B using 5x10^7 CFU/ml high inoculum after 24 hrs by broth microdilution method. The procedure, abridged: as §1
Test [7] has as its system Staphylococcus aureus. The test can be described thus: Antibacterial activity against methicillin-susceptible Bla-producing Staphylococcus aureus type A using 5x10^7 CFU/ml high inoculum after 24 hrs by broth microdilution method. The procedure, abridged: as §1
In test [8] the test system is Staphylococcus aureus. The experiment in a line: Antibacterial activity against methicillin-susceptible Bla-producing Staphylococcus aureus type C using 5x10^7 CFU/ml high inoculum after 24 hrs by broth microdilution method. Put shortly: as §1
Test [9] concerns Staphylococcus aureus. The experiment in a line: Antibacterial activity against methicillin-susceptible Bla-producing Staphylococcus aureus type C using 5x10^5 CFU/ml standard inoculum after 24 hrs by broth microdilution method. The procedure, abridged: as §1
Test [10] relates to Staphylococcus aureus. The test can be described thus: Antibacterial activity against methicillin-susceptible Bla-producing Staphylococcus aureus type A using 5x10^5 CFU/ml standard inoculum after 24 hrs by broth microdilution method. The procedure, abridged: as §1

Converted amounts (≈) assume the structure as drawn.

As to `CCOc1ccc2ccccc2c1C(=O)N[C@@H]1C(=O)N2[C@@H]1SC(C)(C)[C@@H]2C(=O)O` [NAFCILLIN], the minimum inhibitory concentration (MIC) with Staphylococcus aureus [1] was 0.7 µg/mL (≈ 1.69 µM); with Staphylococcus aureus [2], 0.4 µg/mL (≈ 0.965 µM); in the test on Staphylococcus aureus [3], 0.4 µg/mL (≈ 0.965 µM); in the test with Staphylococcus aureus [4] it was 0.7 µg/mL (≈ 1.69 µM). Besides, the MIC90 in the test with Staphylococcus aureus [1] was 1 µg/mL (≈ 2.41 µM); in the test with Staphylococcus aureus [2], 0.5 µg/mL (≈ 1.21 µM); against Staphylococcus aureus [3], 0.5 µg/mL (≈ 1.21 µM); with Staphylococcus aureus [4], 1 µg/mL (≈ 2.41 µM).
As for `Nc1nc(/C(=N/O)C(=O)N[C@@H]2C(=O)N3C(C(=O)O)=C(/C=C4\CCN([C@@H]5CCNC5)C4=O)CS[C@H]23)ns1` [CEFTOBIPROLE], the minimum inhibitory concentration (MIC) worked out at 0.5 µg/mL (≈ 0.935 µM) in the test with Staphylococcus aureus [5]; 0.7 µg/mL (≈ 1.31 µM) in the test on Staphylococcus aureus [6]; 0.7 µg/mL (≈ 1.31 µM) with Staphylococcus aureus [1]; 0.7 µg/mL (≈ 1.31 µM) against Staphylococcus aureus [7]; 0.4 µg/mL (≈ 0.748 µM) against Staphylococcus aureus [2]; 0.7 µg/mL (≈ 1.31 µM) in the test on Staphylococcus aureus [8]. Further, the MIC is 0.3 µg/mL (≈ 0.561 µM) in the test with Staphylococcus aureus [3], 0.5 µg/mL (≈ 0.935 µM) against Staphylococcus aureus [9], 0.4 µg/mL (≈ 0.748 µM) against Staphylococcus aureus [10] and 0.3 µg/mL (≈ 0.561 µM) with Staphylococcus aureus [4]. The MIC90 is 0.5 µg/mL (≈ 0.935 µM) with Staphylococcus aureus [5]; 2 µg/mL (≈ 3.74 µM) against Staphylococcus aureus [6]; 1 µg/mL (≈ 1.87 µM) against Staphylococcus aureus [1]; 1 µg/mL (≈ 1.87 µM) in the test on Staphylococcus aureus [7]; 0.5 µg/mL (≈ 0.935 µM) in the test on Staphylococcus aureus [2]; 1 µg/mL (≈ 1.87 µM) with Staphylococcus aureus [8]. Besides, the MIC90 in the test on Staphylococcus aureus [3], in the test on Staphylococcus aureus [9], in the test on Staphylococcus aureus [10] and in the test on Staphylococcus aureus [4] was 0.5 µg/mL (≈ 0.935 µM) throughout.
In the case of `CC(=O)OCC1=C(C(=O)O)N2C(=O)[C@@H](NC(=O)Cc3cccs3)[C@H]2SC1` [CEPHALOTHIN], the minimal inhibitory concentration (MIC) in the test with Staphylococcus aureus [5] was 0.5 µg/mL (≈ 1.26 µM); in the test on Staphylococcus aureus [6], 1.3 µg/mL (≈ 3.28 µM); in the test with Staphylococcus aureus [1] it was 1.9 µg/mL (≈ 4.79 µM); with Staphylococcus aureus [7], 2 µg/mL (≈ 5.04 µM); against Staphylococcus aureus [2], 0.5 µg/mL (≈ 1.26 µM); against Staphylococcus aureus [8], 3 µg/mL (≈ 7.57 µM). The MIC against Staphylococcus aureus [3] was found to be 0.3 µg/mL (≈ 0.757 µM); with Staphylococcus aureus [9] it was 0.6 µg/mL (≈ 1.51 µM); in the test on Staphylococcus aureus [10], 0.4 µg/mL (≈ 1.01 µM); in the test on Staphylococcus aureus [4], 0.3 µg/mL (≈ 0.757 µM). The MIC90 against Staphylococcus aureus [5] amounted to 1 µg/mL (≈ 2.52 µM); in the test on Staphylococcus aureus [6] it was 4 µg/mL (≈ 10.1 µM); in the test with Staphylococcus aureus [1], 8 µg/mL (≈ 20.2 µM); in the test on Staphylococcus aureus [7], 8 µg/mL (≈ 20.2 µM); in the test on Staphylococcus aureus [2], 1 µg/mL (≈ 2.52 µM); in the test on Staphylococcus aureus [8], 8 µg/mL (≈ 20.2 µM). The MIC90 in the test with Staphylococcus aureus [3] came out at 0.5 µg/mL (≈ 1.26 µM); against Staphylococcus aureus [9] it was 1 µg/mL (≈ 2.52 µM); against Staphylococcus aureus [10], 0.5 µg/mL (≈ 1.26 µM); against Staphylococcus aureus [4], 0.5 µg/mL (≈ 1.26 µM).
As to `CO/N=C(\C(=O)N[C@@H]1C(=O)N2C(C(=O)O)=C(COC(N)=O)CS[C@H]12)c1ccco1` [CEFUROXIME], in the test with Staphylococcus aureus [1], the minimum inhibitory concentration (MIC) is 1 µg/mL (≈ 2.36 µM) and the MIC90 stood at 1 µg/mL (≈ 2.36 µM). In the test with Staphylococcus aureus [4], the MIC is 1 µg/mL (≈ 2.36 µM) and the MIC90 worked out at 1 µg/mL (≈ 2.36 µM).
In the case of `CC1=C(C(=O)O)N2C(=O)[C@@H](NC(=O)[C@H](N)c3ccccc3)[C@H]2SC1` [CEPHALEXIN ANHYDROUS], the minimal inhibitory concentration (MIC) was found to be 3.3 µg/mL (≈ 9.5 µM) with Staphylococcus aureus [5]; 14.7 µg/mL (≈ 42.3 µM) in the test on Staphylococcus aureus [6]; 10.7 µg/mL (≈ 30.8 µM) against Staphylococcus aureus [1]; 10.6 µg/mL (≈ 30.5 µM) against Staphylococcus aureus [7]; 3.9 µg/mL (≈ 11.2 µM) in the test on Staphylococcus aureus [2]; 6.6 µg/mL (≈ 19 µM) against Staphylococcus aureus [8]. In addition, the minimal inhibitory concentration (MIC) against Staphylococcus aureus [3] turned out to be 2.5 µg/mL (≈ 7.2 µM); against Staphylococcus aureus [9], 3.8 µg/mL (≈ 10.9 µM); in the test on Staphylococcus aureus [10], 4.6 µg/mL (≈ 13.2 µM); against Staphylococcus aureus [4], 3.1 µg/mL (≈ 8.92 µM). Moreover, the MIC90 is 4 µg/mL (≈ 11.5 µM) against Staphylococcus aureus [5]; 64 µg/mL (≈ 184 µM) against Staphylococcus aureus [6]; 32 µg/mL (≈ 92.1 µM) against Staphylococcus aureus [1]; 32 µg/mL (≈ 92.1 µM) against Staphylococcus aureus [7]; 4 µg/mL (≈ 11.5 µM) in the test on Staphylococcus aureus [2]; 16 µg/mL (≈ 46.1 µM) with Staphylococcus aureus [8]. Moreover, the MIC90 was determined as 4 µg/mL (≈ 11.5 µM) in the test with Staphylococcus aureus [3], 4 µg/mL (≈ 11.5 µM) in the test on Staphylococcus aureus [9], 8 µg/mL (≈ 23 µM) in the test on Staphylococcus aureus [10] and 4 µg/mL (≈ 11.5 µM) in the test on Staphylococcus aureus [4].
In the case of `CO/N=C(\C(=O)N[C@@H]1C(=O)N2C(C(=O)O)=C(CSc3nc(=O)c(O)nn3C)CS[C@H]12)c1csc(N)n1` [CEFTRIAXONE], the MIC in the test on Staphylococcus aureus [1] came out at 3.4 µg/mL (≈ 6.13 µM); with Staphylococcus aureus [2], 2.9 µg/mL (≈ 5.23 µM); in the test with Staphylococcus aureus [3], 3.1 µg/mL (≈ 5.59 µM); against Staphylococcus aureus [4], 3.1 µg/mL (≈ 5.59 µM). The MIC90 in the test on Staphylococcus aureus [1], against Staphylococcus aureus [2], against Staphylococcus aureus [3] and in the test on Staphylococcus aureus [4] was 4 µg/mL (≈ 7.21 µM) throughout.
